Measurements taken from ChEMBL document CHEMBL3271933, “Inhibitors of hepatic mixed function oxidase. 3. Inhibition of hepatic microsomal aniline hydroxylase and aminopyrine demethylase by 2,6- and 2,4-dihydroxyphenyl alkyl ketones and related compounds” (J Med Chem, 1977).
pIC50: −log10 of the molar value. Structures can show the parent of a compound that is named as a salt. Each block holds one molecule with its values, some of them ahead of it. Active and inactive are the calls of the source. The calls are words filed in the database; no cut-off is given here.

Columns and labels:
[1] = Inhibition of aniline hydroxylase activity of mixed function oxidase system in Wistar rat liver microsomes assessed as conversion of aniline to p-aminophenol after 10 mins; details: read-out: I50
[2] = Inhibition of aminopyrine demethylase activity of mixed function oxidase system in Wistar rat liver microsomes assessed as conversion of aminopyrine to 4-aminoantipyrine after 20 mins; details: read-out: I50
Outline: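 Microsomes from phenobarbitone-pretreated male Wistar rats, with the same NADPH-generating cofactors. Incubation in 3.0 mL containing aminopyrine 1.5 μmol and 5.6 mg protein in pH 7.4 phosphate, 20 min. 4-Aminoantipyrine formed was assayed. Benzyl ethers added in DMSO; other inhibitors usually in water. I50 taken from 5–7 inhibitor levels, means of duplicates.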

[3] = tested on: Mus musculus; assay: In vivo inhibition of mixed function oxidase system in mouse assessed as increase in zoxazolamine-induced paralysis time at 100 mg/kg, ip pretreated for 10 mins followed by zoxazolamine-challenge relative to control; parameters: scale not given: the % may be the effect or the level left; details: route intraperitoneal
[4] = tested on: Mus musculus; assay: In vivo inhibition of mixed function oxidase system in mouse assessed as prolongation of hexobarbital-induced sleeping time at 100 mg/kg, ip pretreated for 10 mins followed by hexobarbital-challenge relative to control; parameters: scale not given: the % may be the effect or the level left; details: route intraperitoneal
[5] = organism: Rattus norvegicus; assay: Inhibition of aniline hydroxylase activity of mixed function oxidase system in Wistar rat liver microsomes assessed as conversion of aniline to p-aminophenol at 10^-3 M after 10 mins

SMILES: O=Cc1ccc(O)cc1O
pIC50 [1]: 2.85
pIC50 [2]: 2.96

SMILES: CC(=O)c1ccc(O)cc1O
pIC50 [1]: 3.15
pIC50 [2]: 3.28
Activity [3]: 77%
Activity [4]: 127%

SMILES: O=Cc1c(O)cccc1O
pIC50 [1]: 3.70
pIC50 [2]: 3.19

SMILES: CCCCOCCOCCOCc1cc2c(cc1CCC)OCO2 [PIPERONYL BUTOXIDE]
pIC50 [1]: 3.38
pIC50 [2]: 3.38

Molecules with a higher pIC50 [2], results first:

pIC50 [1]: 3.54
pIC50 [2]: 5.22
SMILES: CCCC(C(=O)OCCN(CC)CC)(c1ccccc1)c1ccccc1 [PROADIFEN HYDROCHLORIDE]

pIC50 [1]: 3.41
pIC50 [2]: 3.49
SMILES: CC(=O)c1ccccc1O

pIC50 [1]: 3.72
pIC50 [2]: 4.10
SMILES: CC(=O)c1c(O)cccc1OCc1ccccc1
Activity [3]: 156%
Activity [4]: 170%

pIC50 [2]: 3.77
inhibition [5]: inactive
SMILES: CCC(=O)c1ccc(OC)cc1O

pIC50 [1]: 3.12
pIC50 [2]: 3.80
SMILES: CCC(=O)c1ccc(O)cc1O

pIC50 [1]: 3.68
pIC50 [2]: 3.85
SMILES: CC(=O)c1c(O)cccc1O
Activity [3]: 164%
Activity [4]: 190%

pIC50 [1]: 3.70
pIC50 [2]: 4.05
SMILES: COc1cccc(O)c1C(C)=O
Activity [4]: 233%
